pIC50, pKd: −log10 of the molar value. Activity calls are given as the source filed them. The calls are words filed in the database; no cut-off is given here.
What was measured:
Homo sapiens [1] = organism: Homo sapiens; test: Inhibition of full length His-tagged HSP90/GST-tagged Cdc37 (unknown origin) interaction at 100 uM after 1 hr by HTRF assay relative to control
Outline: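 HTRF assay using His-tagged full-length Hsp90 and GST-tagged Cdc37 M, each 250 nM final, in PBS with an extra 400 mM KF, pH 7.4. Compound incubated 1 h at 37 °C. Anti-GST-Cryptate and anti-6His-XL665 then added, 0.5 h at 37 °C. Ex 320 nm; ratio = (665/620 nm) × 10000. No-compound negative control and reagent-only blank.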

Homo sapiens [2] = organism: Homo sapiens; test: Inhibition of full length His-tagged HSP90/GST-tagged Cdc37 (unknown origin) interaction at 10 uM after 1 hr by HTRF assay relative to control
MCF7 [3] = test: Antiproliferative activity against human MCF7 cells at 10 uM after 72 hrs by MTT assay relative to control; format: functional
SK-BR-3 [4] = test: Antiproliferative activity against human SKBR3 cells at 10 uM after 72 hrs by MTT assay relative to control; format: functional
A549 [5] = test: Antiproliferative activity against human A549 cells at 10 uM after 72 hrs by MTT assay relative to control; format: functional
Homo sapiens [6] = organism: Homo sapiens; test: Inhibition of N-terminal GST-tagged HSP90/Cdc37 (unknown origin) interaction expressed in Escherichia coli at 20 uM preincubated with Cdc37 for 1 hr followed by addition to HSP90 by GST-pull down assay
Outline: (§1)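 Pull-down with 10 μg GST-Hsp90 N-terminal domain immobilised as bait on glutathione resin spin columns. Compound incubated with Cdc37 for 1 h at 37 °C, then added to the columns. Loading buffer 25 mM Tris, 0.15 M NaCl, pH 7.2; elution with extra 10 mM reduced glutathione; spins 1 min at 1,000 × g, 4 °C. Eluate analysed by SDS-PAGE and anti-GST/anti-His western blot.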

Homo sapiens [7] = organism: Homo sapiens; test: Inhibition of HSP90/Cdc37 protein-protein interaction in human SKBR3 cells assessed as decrease in Akt level after 24 hrs by Western blot analysis; format: cell-based
Outline: (§2)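 SKBR-3 cells treated with compound at 1, 10 and 50 μM for 24 h. After a PBS rinse and trypsinisation, cells lysed in Tris-HCl pH 7.5 buffer with NaCl, EDTA, NP-40, PMSF, NaF and DTT; lysate spun 12000 rpm, 10 min, 4 °C. Protein by BCA, equal loads on SDS-PAGE. Probed for Hsp90, Akt, Cdk4, β-actin; DyLight 800 secondary, infrared imaging.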

Homo sapiens [8] = organism: Homo sapiens; test: Inhibition of HSP90/Cdc37 protein-protein interaction in human SKBR3 cells assessed as decrease in CDK4 level after 24 hrs by Western blot analysis; format: cell-based; outline: as §2
SK-BR-3 [9] = test: Effect on HSP90 level in human SKBR3 cells at 1 to 50 uM after 24 hrs by Western blot analysis; format: functional, cell-based; outline: as §2
Heat shock protein HSP90 = Heat shock protein HSP90 (Homo sapiens, UniProt P07900+P08238); test: Binding affinity to N-terminal GST-tagged HSP90 (unknown origin) expressed in Escherichia coli by biolayer interferometry analysis
[10] = Inhibition of full length His-tagged HSP90/GST-tagged Cdc37 (unknown origin) interaction after 1 hr by HTRF assay; set-up: species or system Homo sapiens
Outline: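 Final 250 nM each of His-Hsp90 (full length) and GST-Cdc37 M in PBS with extra 400 mM KF, pH 7.4. Compound added (300 μM to 1.23 μM, three-fold steps), 1 h at 37 °C. Anti-GST-cryptate and anti-6His-XL665 added, 0.5 h at 37 °C. TR-FRET read at ex 320 nm, em 665/620 nm, ratio ×10000. No-compound and reagent-only controls included.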

MCF7 [11] = test: Antiproliferative activity against human MCF7 cells after 72 hrs by MTT assay; format: functional, cell-based; conditions: MCF7, 72 h
Outline: (§3)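 Cells seeded at 10000/well and left 24 h, then exposed to compounds in DMSO (200 μM down to 0.823 μM, three-fold steps) for 72 h at 37 °C. Viability was read by MTT (5 mg/mL in PBS) with formazan dissolved in DMSO, OD at 490 nm. IC50 was taken from parallel experiments as mean ± SD. Media: MCF-7 in MEM, SKBR-3 in RPMI-1640, A549 in F12K, each with 10% FCS.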

SK-BR-3 [12] = test: Antiproliferative activity against human SKBR3 cells after 72 hrs by MTT assay; format: functional, cell-based; conditions: SK-BR-3, 72 h; outline: as §3
A549 [13] = test: Antiproliferative activity against human A549 cells after 72 hrs by MTT assay; format: functional, cell-based; conditions: A549, 72 h; outline: as §3
Homo sapiens [14] = organism: Homo sapiens; test: Inhibition of N-terminal GST-tagged HSP90/Cdc37 (unknown origin) interaction expressed in Escherichia coli preincubated with Cdc37 for 1 hr followed by addition to HSP90 by GST-pull down assay; outline: as §1

| Compound | inhibition (Homo sapiens [1]) [%] | inhibition (Homo sapiens [2]) [%] | Activity (MCF7 [3]) [%] | Activity (SK-BR-3 [4]) [%] | Activity (A549 [5]) [%] | inhibition (Homo sapiens [6]) | inhibition (Homo sapiens [7]) | inhibition (Homo sapiens [8]) | Activity (SK-BR-3 [9]) | pKd (Heat shock protein HSP90) | pIC50 [10] | pIC50 (MCF7 [11]) | pIC50 (SK-BR-3 [12]) | pIC50 (A549 [13]) | inhibition (Homo sapiens [14]) |
| --- | --- | --- | --- | --- | --- | --- | --- | --- | --- | --- | --- | --- | --- | --- | --- |
| CC1=C(O)C(=O)C=C2C1=CC=C1[C@@]2(C)CC[C@@]2(C)[C@@H]3C[C@](C)(C(=O)O)CC[C@]3(C)CC[C@]12C [CELASTROL] | 92.3 | 79.3 | 98.62 | 97.62 | 95.43 | Active | Dose-dependent effect | Dose-dependent effect | inactive | – | – | – | – | – | – |
| Cn1nccc1NS(=O)(=O)c1ccc(NC(=O)CCC(=O)Nc2ccc(S(=O)(=O)Nc3ccnn3C)cc2)cc1 | 79.4 | – | – | – | – | – | Dose-dependent effect | Dose-dependent effect | inactive | 4.39 to 4.40 | 4.56 to 4.57 | 4.58 | 4.83 | 4.42 | Dose-dependent effect |
